Bioassay records: PubChem BioAssay, Broad Institute
Pf Dd2 inh = P. falciparum Dd2 growth inhibitors, primary screen, SYBR Green fluorescence, single dose replicates; 72 h; stronger effect = lower value; activity change, % at 10 µM; hit rate 2.3% among 94,000; in the data active = activity change below about -80%; inconclusive = no clear call, values can overlap the other calls
GASC1 inh = inhibitors of GASC-1 (KDM4C) histone demethylase, primary screen, biochemical, single concentration HTS; Lysine-specific demethylase 4C (Homo sapiens), Q9H3R0; GST-KDM4C 2-372, H3K9me3 peptide, LANCE TR-FRET; inhibition, % at 12.5 µM; hit rate 0.15% among 96,000; AID 720574, 2013;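 active = mean replicate inhibition above about 25%, with at least 55% of replicates also reaching it, limit read from the data, passing the limit was not always enough; inconclusive = only one of those two conditions met; inactive = neither condition met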
Target sequence (Q9H3R0 2-372 limits assumed): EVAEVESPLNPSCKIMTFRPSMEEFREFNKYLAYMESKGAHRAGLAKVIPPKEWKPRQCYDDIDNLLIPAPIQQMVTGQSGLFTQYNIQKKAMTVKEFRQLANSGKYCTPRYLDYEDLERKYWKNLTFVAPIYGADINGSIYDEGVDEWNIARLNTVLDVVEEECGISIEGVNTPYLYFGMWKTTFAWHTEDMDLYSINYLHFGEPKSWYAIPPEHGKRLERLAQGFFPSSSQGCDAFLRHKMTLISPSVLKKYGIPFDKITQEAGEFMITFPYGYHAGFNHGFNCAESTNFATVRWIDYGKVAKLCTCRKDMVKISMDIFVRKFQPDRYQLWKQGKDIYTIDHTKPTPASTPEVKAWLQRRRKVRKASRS
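Test system – GST-tagged GASC-1 (JMJD2C) catalytic fragment, aa 2-372 · Medium – HEPES buffer, pH 7.5, plus ascorbate · Reagent – H3K9me3 peptide with Fe(II)/2OG · Compound – one test concentration per compound · Timing – 30 min reaction, 60 min detection, RT · Technique – TR-FRET with Eu antibody and ULight streptavidin, EDTA stop · Read-out basis – inhibition from TR-FRET ratio decrease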
IDH1 R132H inh = inhibitors of IDH1 R132H reductase, primary screen, biochemical, plate reader, single point | diaphorase/resazurin fluorescence, 60 min | AID 624101, 2012 | Isocitrate dehydrogenase [NADP] cytoplasmic (Homo sapiens), O75874 | inhibition, % at 10 µM | hit rate 0.18% among 70,000; in the data active = inhibition above about 34%; inconclusive = no clear call, values can overlap the other calls; inactive = below about 11%;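 note: 0% = DMSO and 100% = no enzyme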
Target sequence (O75874 whole entry R132H): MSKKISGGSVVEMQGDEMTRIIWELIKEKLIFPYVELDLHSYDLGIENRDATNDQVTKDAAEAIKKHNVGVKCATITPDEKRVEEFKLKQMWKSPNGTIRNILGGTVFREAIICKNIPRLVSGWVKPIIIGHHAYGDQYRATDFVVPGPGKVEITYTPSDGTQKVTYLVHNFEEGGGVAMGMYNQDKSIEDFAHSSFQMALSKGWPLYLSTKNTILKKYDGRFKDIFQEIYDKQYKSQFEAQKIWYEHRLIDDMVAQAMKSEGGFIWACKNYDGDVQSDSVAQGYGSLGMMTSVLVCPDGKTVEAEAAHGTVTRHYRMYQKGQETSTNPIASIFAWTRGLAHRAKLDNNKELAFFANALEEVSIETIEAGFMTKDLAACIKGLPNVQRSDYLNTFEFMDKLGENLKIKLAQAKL
T cruzi growth-1 = T. cruzi intracellular proliferation inhibitors, primary screen, cell-based, beta-gal Tulahuen parasites, NIH3T3 host, luminescence | T. cruzi beta-gal in NIH3T3, GalScreen luminescence, 90 h | inhibition, % at 8.34 µM | hit rate 5.9% among 77,000 | AID 624255, 2012;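 active = mean inhibition above about 93%, with at least 55% of replicates each passing it, limit read from the data, passing the limit was not always enough; inconclusive = only one of those two conditions holds; inactive = neither condition holds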
T cruzi growth-2 = T. cruzi intracellular proliferation inhibitors, confirmation, cell-based, NIH3T3 host, beta-gal parasite, luminescence, cherry-pick. shares compounds with T cruzi growth-1. T. cruzi beta-gal in NIH3T3, GalScreen luminescence, 90 h. inhibition, % at 8.35 µM. hit rate 72% among 5,600. AID 651739, 2012;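 active = mean replicate inhibition above about 95% and at least 55% of replicates individually reaching it, limit read from the data; inconclusive = only one of the two criteria is met; inactive = neither criterion is met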
T cruzi growth-3 = inhibitors of intracellular T. cruzi replication, confirmation, NIH3T3 host cells, beta-gal parasites, cherry-pick, set 2 | shares compounds with T cruzi growth-1 | T. cruzi beta-gal in NIH3T3, GalScreen luminescence, 90 h | inhibition, % at 2.09 µM | hit rate 21% among 5,600;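 active = mean inhibition above about 95%, with at least 55% of replicates also reaching it, limit read from the data; inconclusive = meets just one of the two conditions; inactive = meets neither condition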;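 note: plate controls were neutral control median for no effect and positive control median for full effect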
3T3 cytotox = cytotoxicity in mouse NIH/3T3 fibroblasts, confirmation, cytotoxicity control for T. cruzi proliferation inhibitor project, cell-based, cherry-pick, single point | hit rate 14% among 5,600 | shares compounds with T cruzi growth-1 | cytotoxicity (signal decrease), % at 8.35 µM | NIH/3T3 viability, CellTiter-Glo ATP luminescence, 90 h | AID 651742, 2012;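 active = mean signal decrease across replicates above about 35% based on untreated-well scatter, with enough replicates individually passing, limit read from the data; inconclusive = no rule stated though some were filed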;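 note: 0% = median of neutral control wells and 100% = median of positive control wells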
NIH3T3 tox 2 = NIH/3T3 fibroblast cytotoxicity, confirmation, cytotoxicity control, cell-based, cherry-pick, single point, set 2; NIH/3T3 viability, CellTiter-Glo ATP luminescence, 90 h; inhibition, % at 24.9 µM; hit rate 56% among 5,600; AID 651744, 2012; shares compounds with T cruzi growth-1;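 active = mean loss of cell viability signal at or above a set limit, and enough replicates individually reaching it; inconclusive = meets only the mean limit or only the replicate share; inactive = meets neither condition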;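 note: 0% = median of neutral control wells and 100% = median of positive control wells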
Numbers without * were called inactive; ? = inconclusive; . = no result shown. A selection: hits, their analogues and other compounds. The true share with any hit is near 5.9%.

SMILES	Pf Dd2 inh	GASC1 inh	IDH1 R132H inh	T cruzi growth-1	T cruzi growth-2	T cruzi growth-3	3T3 cytotox	NIH3T3 tox 2
O=C(C[C@H]1CC[C@H]2[C@@H](COC[C@H](O)CN2Cc2ccc3c(c2)OCO3)O1)Nc1ccccc1	-8.9	1.8	.	45.4	.	.	.	.
COc1ccc(S(=O)(=O)Nc2ccc3c(c2)C(=O)N([C@@H](C)CO)C[C@H](C)[C@@H](CN(C)S(=O)(=O)c2ccc(OC)cc2)OCCCC[C@@H](C)O3)cc1	-63.5	-0.3	4.0	?	110.9*	52.9	-33.0	-1.7
CC(C)CC#Cc1ccc2c(c1)O[C@H](CN(C)C(=O)C1CCC1)[C@@H](C)CN([C@@H](C)CO)S2(=O)=O	-54.1	-2.5	.	106.0*	106.7*	83.0	15.4	103.9*
O=C(C[C@H]1CC[C@H]2[C@@H](COC[C@H](O)CN2Cc2cc(F)ccc2F)O1)N[C@@H]1CCN(Cc2ccccc2)C1	-60.1	-1.2	.	96.0*	80.3	57.6	1.2	?
COc1cccc(-c2ccc3c(c2)O[C@@H](CN(C)C(=O)C2CCC2)[C@@H](C)CN([C@@H](C)CO)S3(=O)=O)c1	-35.4	-2.3	.	93.2	.	.	.	.
COC(=O)c1cc(OC)c(OC)cc1NC(=O)COc1ccc(Br)cc1Cl	.	.	0.1	.	.	.	.	.
COCC(=O)N1CC[C@@H]2[C@H]1c1cc(-c3ccc(F)cc3)ccc1N(C)[C@@H]2CO	15.5	4.0	.	106.2	.	.	.	.
Cc1ccc(C)c(-c2csc(N)c2C#N)c1	.	.	-0.4	.	.	.	.	.
Cc1cccc(NC(=O)c2ccccc2NC(=O)COc2ccccc2)c1C	.	.	-0.3	.	.	.	.	.
C[C@@H]1CCCCO[C@@H](CN(C)S(=O)(=O)c2cccs2)[C@H](C)CN([C@H](C)CO)C(=O)c2cc(NC(=O)Nc3ccccc3)ccc2O1	.	-1.5	.	112.1*	107.7*	76.1	-22.3	0.6
C[C@@H]1CN([C@@H](C)CO)C(=O)c2cccc(NC(=O)Nc3ccc(C(F)(F)F)cc3)c2O[C@@H]1CN(C)Cc1ccc(-c2ccccc2)cc1	-79.2	-1.9	.	?	92.9	114.1*	92.4*	103.7*
Cc1cccc(-c2ccc([C@@H]3[C@H]4CN(S(=O)(=O)c5cccc(C)c5)CCCCN4[C@H]3CO)cc2)c1	-20.4	0.1	.	110.3*	103.7*	114.8*	27.1	56.0*
CC(=O)NC[C@H]1[C@@H](c2ccccc2)[C@H](CO)N1C(=O)Cc1cccnc1	-13.4	1.0	.	66.2	.	.	.	.
COc1cccc(C#Cc2ccc([C@@H]3[C@@H](C#N)N(C(=O)C4CCCC4)[C@@H]3CO)cc2)c1	-47.2	-1.8	.	.	.	.	.	.
C[C@H]1CN([C@@H](C)CO)S(=O)(=O)c2ccc(-c3ccccc3F)cc2O[C@@H]1CN(C)Cc1cccnc1	-56.4	-0.6	0.1	105.2*	106.6*	103.7*	35.7*	100.1*
C[C@@H]1CN([C@H](C)CO)S(=O)(=O)c2ccc(C#CC(C)(C)O)cc2O[C@H]1CN(C)Cc1ccc(-c2ccccc2)cc1	-84.0*	6.8	-2.2	120.6*	89.5	109.7*	118.2*	107.0*
C[C@@H]1CN([C@@H](C)CO)C(=O)c2cc(NC(=O)Nc3ccc(F)cc3)ccc2O[C@@H](C)CCCCO[C@H]1CN(C)S(=O)(=O)c1cccs1	-70.2	-0.2	-0.8	56.3	.	.	.	.
C[C@H](CO)N1C[C@H](C)[C@@H](CN(C)C)Oc2c(NC(=O)CCCCCC(=O)Nc3ccccc3N)cccc2C1=O	.	0.2	.	.	.	.	.	.
COc1ccccc1CNC(=O)C[C@@H]1CC[C@@H]2[C@H](COC[C@H](O)CN2Cc2ccc3c(c2)OCO3)O1	-52.2	0.9	.	150.3*	54.8	-21.8	-5.0	5.3
CCC(=O)Nc1ccc(Cl)c(NC(=O)COc2cccc3ccccc23)c1	.	.	0.2	.	.	.	.	.
COCC#Cc1ccc([C@@H]2[C@H]3CN(S(=O)(=O)c4ccc(OC)cc4)CCCCN3[C@H]2CO)cc1	-19.8	0.3	.	98.9*	100.3*	43.0	4.3	31.0*
C[C@@H]1CN([C@H](C)CO)C(=O)c2cccc(NC(=O)Nc3ccc(C(F)(F)F)cc3)c2O[C@@H]1CN(C)Cc1ccccc1	-15.0	-2.0	.	33.9	.	.	.	.
COc1cccc(-c2ccc3c(c2)O[C@H](CN(C)C(=O)C2CCCCC2)[C@@H](C)CN([C@@H](C)CO)S3(=O)=O)c1	-37.4	-4.2	.	97.1*	110.7*	79.5	-5.0	76.4*
COc1ccc(-c2ccc3c(c2)[C@@H]2[C@@H](CCN2C(=O)Cc2cccnc2)[C@H](CO)N3C)cc1	-2.8	-0.9	.	76.3	.	.	.	.
Cc1cc(C(=O)Nc2cccc3c2O[C@H](CN(C)Cc2ccc(C(=O)Nc4ccccc4N)cc2)[C@H](C)CN([C@@H](C)CO)C3=O)n(C)n1	-82.3*	-1.0	.	92.9*	91.0	65.8	46.5*	90.7*
SMILES	Pf Dd2 inh	GASC1 inh	IDH1 R132H inh	T cruzi growth-1	T cruzi growth-2	T cruzi growth-3	3T3 cytotox	NIH3T3 tox 2
O=C(c1cccnc1)N1CCCCN2[C@H](CO)[C@H](c3ccc(C#Cc4ccccc4)cc3)[C@@H]2C1	11.0	.	.	100.5*	109.7*	73.3	61.4*	42.6*
O=C(C1CCCCC1)N1C[C@H]2[C@@H](c3ccccc31)[C@@H](CO)N2Cc1ccccc1Cl	-14.4	0.4	.	101.4*	102.6*	23.8	14.7	33.7
CCOC(=O)c1cccc(NC(=O)CSc2nc3ccccc3[nH]2)c1	.	.	0.2	.	.	.	.	.
C[C@@H]1CN([C@@H](C)CO)S(=O)(=O)c2ccc(-c3ccccc3)cc2O[C@@H]1CN(C)S(=O)(=O)c1ccccc1F	-37.3	-1.9	-0.9	118.7*	102.2*	102.5*	15.2	46.4*
O=S(=O)(c1ccc(F)cc1)N1CCCCN2[C@@H](CO)[C@H](c3ccc(C#CC4CC4)cc3)[C@@H]2C1	-29.0	1.2	.	?	108.8*	43.6	44.1*	102.6*
Cc1noc(C)c1S(=O)(=O)Nc1ccc2c(c1)C(=O)N([C@H](C)CO)C[C@H](C)[C@@H](CN(C)Cc1ccc(C(F)(F)F)cc1)OCCCC[C@H](C)O2	-11.6	-2.1	.	99.6*	110.3*	106.7*	5.5	105.3*
C[C@H](CO)N1C[C@H](C)[C@@H](CN(C)C(=O)Nc2ccc(F)cc2)OCCCC[C@H](C)Oc2ccc(NC(=O)Cc3ccccc3)cc2C1=O	-67.0	-1.6	.	98.0*	?	44.6	-14.2	3.6
